# Publication PMC4359053 (Journal of medicinal chemistry, 2015)
# Like-named read-outs stand apart in the source and are kept apart here.
# Tests used:
# [1] = system: L1210 murine lymphocytic leukemia cell line (BR−); assay: standard MTT cytotoxicity assay, continuous incubation; type: cell-based; settings: read-out: Cytotoxicity IC50, L1210; incubation at 37 °C for 48 h
# [2] = system: BR+ cancer cell lines (MX-1, L1210FR, ID8); assay: MTT cytotoxicity, text summaries pooled over BR+ cancer cell lines; type: cell-based
# In short: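 Adherent cells seeded at 8,000–10,000/well and held 24 h at 37 °C before dosing; leukemia cells at 0.5–0.8 × 10^4/well suspended directly in test solutions. Final 0.5–5,000 nM from DMSO stocks, 37 °C, 5% CO2, 48 h or 72 h. Assay 2: 24 h exposure, PBS wash, GSH-OEt (6 equiv. to conjugate) added, further 48 h. MTT 0.5 mg/mL in PBS, 3 h, 37 °C.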
# [3] = system: L1210FR murine lymphocytic leukemia cell line (BR+); assay: standard MTT cytotoxicity assay, continuous incubation; type: cell-based
# [4] = system: ID8 murine ovarian carcinoma cell line (BR+); assay: as above; type: cell-based; settings: read-out: Cytotoxicity IC50, ID8; incubation at 37 °C for 48 h
# [5] = system: WI38 human lung fibroblast cell line (BR−); assay: as above; type: cell-based
# [6] = system: MX-1 human breast carcinoma cell line (BR+); assay: as above; type: cell-based
# [7] = system: MX-1 human breast carcinoma cell line (BR+); assay: MTT Assay 2: 24 h incubation, PBS wash, GSH-OEt addition, further 48 h; type: cell-based; settings: read-out: Cytotoxicity IC50, MX-1, Assay 2, GSH-OEt (6 equiv.), additional 48 h
# In short: (§1)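 Cells grown in supplemented RPMI-1640 (5% FBS, 5% NuSerum, 1% PenStrep) at 37 °C, 5% CO2, then seeded at 0.5–1.5 × 10^4 cells/well. Test compound (from DMSO stock; DMSO ≤1%) was added for 24 h at 37 °C. Medium was then removed, cells were washed with PBS, and GSH-OEt (6 equiv. to conjugate) in fresh medium was added for 48 h more (72 h total). MTT (0.5 mg/mL, 3 h), formazan dissolved in acidic isopropanol/Triton X-100, A570. IC50 from four-parameter logistic fit; triplicate.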
# [8] = system: L1210FR murine lymphocytic leukemia cell line (BR+); assay: MTT Assay 3: 24 h incubation, GSH-OEt addition without washing, further 48 h; type: cell-based; settings: read-out: Cytotoxicity IC50, L1210FR, Assay 3, GSH-OEt (6 equiv.) added without wash, additional 48 h
# In short: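 L1210FR suspension cells in supplemented RPMI-1640 were exposed to test compound at 37 °C for 24 h; DMSO ≤1%. GSH-OEt (6 equiv.) in medium was then added directly, without washing, for a further 48 h (72 h total). Viability was read by MTT (0.5 mg/mL in PBS, 3 h, 37 °C), solubilized in 0.1 N HCl/isopropanol with 10% Triton X-100, at 570 nm. IC50 by four-parameter logistic fit; triplicate runs.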
# [9] = system: L1210FR murine lymphocytic leukemia cell line (BR+); assay: MTT Assay 2: 24 h incubation, PBS wash, GSH-OEt addition, further 48 h; type: cell-based; settings: read-out: Cytotoxicity IC50, L1210FR, Assay 2, GSH-OEt (6 equiv.), additional 48 h
# In short: as §1
# L1210 (BR−) cells = assay: internalization by confocal fluorescence microscopy and flow cytometry; type: cell-based, murine; settings: 5 µM, 37 °C
# WI38 (BR−) cells = assay: as above; type: cell-based, human; settings: 5 µM, 37 °C
# [10] = system: BR+ cancer cell lines (L1210FR, MX-1, ID8); assay: internalization by confocal fluorescence microscopy and flow cytometry; type: cell-based; settings: 5 µM, 37 °C
# In short: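 Adherent cells were seeded at 5 × 10^5 cells/mL overnight, then given medium containing 5 µM fluorescent probe. For leukemia cells, 1 mM DMSO stock was spiked into fresh suspensions to 5 µM final. Incubation ran 30 min–24 h at 37 °C; cells were then trypsinized as needed and washed twice in PBS. Flow cytometry used 488 nm excitation, 515–545 nm emission, ~10,000 cells. Confocal imaging used 488 nm excitation, 505–550 nm bandpass, 63× water objective.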
# BR+ and BR- cell lines = assay: internalization of fluorescence-labeled paclitaxel by CFM and flow cytometry; type: cell-based; settings: Figure S1
# In short: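 After probe exposure, cells trypsinised if needed, washed twice in PBS and resuspended in PBS. Flow cytometry: 488 nm excitation, emission at 530 nm (30 nm bandpass, 515–545 nm), about 10,000 cells counted per experiment, FITC fluorescence distribution analysed. Confocal: two-photon laser-scanning microscope, 488 nm excitation, emission 527 ± 23 nm (505–550 nm bandpass), cells on uncoated coverslip slide.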
# [11] = read-out: Cytotoxicity IC50, L1210FR, Assay 1, 37 °C, 72 h, no GSH-OEt
# [12] = read-out: Cytotoxicity IC50, L1210FR, incubation at 37 °C for 48 h
# [13] = read-out: Cytotoxicity IC50, WI38, Assay 1, 37 °C, 72 h, no GSH-OEt
# [14] = read-out: Cytotoxicity IC50, WI38, incubation at 37 °C for 48 h
# [15] = read-out: Cytotoxicity IC50, MX-1, Assay 1, 37 °C, 72 h, no GSH-OEt
# [16] = read-out: Cytotoxicity IC50, MX-1, incubation at 37 °C for 48 h
Compound,IC50 [1] [nM],"IC50 ([2]; read-out: Cytotoxicity IC50, MX-1 and L1210FR, free drug, range, 72 h incubation (Assay 1)) [nM]","IC50 [3, 11] [nM]","IC50 [3, 12] [nM]",IC50 [4] [nM],"IC50 [5, 13] [nM]","IC50 [5, 14] [nM]","IC50 [6, 15] [nM]","IC50 [6, 16] [nM]",IC50 [7] [nM],IC50 [8] [nM],IC50 [9] [nM],potency times lower than free taxoid 3 against three BR+ cancer cell lines ([2]; 48 h incubation),"cancer cell selectivity (BR-specificity), BR+ cancer cells vs BR− WI38 cells ([2]; Assay 2)","IC50 ([2]; read-out: Cytotoxicity IC50, BR+ cancer cells (MX-1, L1210FR), Assay 2, range, 24 h, PBS wash, GSH-OEt, additional 48 h) [nM]",internalization into L1210 cells (L1210 (BR−) cells),internalization into WI38 cells (WI38 (BR−) cells),internalization into BR+ cancer cell lines [10],internalization across BR+ and BR- cell lines (BR+ and BR- cell lines)
"CC(=O)O[C@@]12CO[C@@H]1C[C@H](O)[C@@]1(C)C(=O)[C@H](OC(=O)C3CC3)C3=C(C)[C@@H](OC(=O)[C@H](O)[C@H](C=C(C)C)NC(=O)OC(C)(C)C)C[C@@](O)([C@@H](OC(=O)c4ccccc4)[C@H]21)C3(C)C [Taxoid 3, SB-T-1214, reference compound]",7.05 ± 1.38,2.32 to 2.66,2.32 ± 1.41,4.18 ± 1.8,0.17 ± 0.14,4.89 ± 2.24,5.23 ± 0.27,2.66 ± 0.16,4.13 ± 2.59,,,,,,,,,,
Biotin-(SS-Linker)-SB-T-1214 [conjugate 4],481 ± 34,,12.3 ± 2.8,13.4 ± 6.8,4.32 ± 1.58,645 ± 97,670 ± 89,4.66 ± 0.87,15.4 ± 4.2,3.85 ± 0.14,2.92 ± 2.34,5.15 ± 2.85,3–30 times,two-orders of magnitude difference,3.85 to 6.6,,,,
Biotin-NH-PEG3-(CH2)2-NH-FITC [probe 5],,,,,,,,,,,,,,,,no appreciable internalization,no appreciable internalization,highly target-specific and efficient internalization,
7-(4-Fluoresceinyl)butanoylpaclitaxel [compound 6],,,,,,,,,,,,,,,,,,,nonspecific internalization
